Bioassay records: PubChem, several laboratories
TNF death inh: blocks TNF-alpha induced death of Jurkat FADD-/- cells; Jurkat FADD-/- TNF necroptosis rescue, ATP luminescence, 24 h; 0 = TNF only, 100 = no-TNF cells; activation (protection from cell death), % at 10 µM; 220,000 compounds, 0.068% hits; AID 463075;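 active = activation, meaning protection from cell death, of at least 50% relative to plate controls; inactive = activation below 50%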;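 also: necroptosis triggered by 40 ng/mL TNF-alpha added together with compound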
TbHK1 inh: T. brucei hexokinase 1 inhibition | inhibition, % at 10 µM | 220,000 compounds, 0.11% hits | recombinant TbHK1, G6PDH-coupled NADH A340 | AID 1430;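 active = inhibition of 50% or more in the single-dose primary screen; inactive = inhibition below 50%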
Hep lipid drop: modulators of hepatic lipid droplet formation; 240,000 compounds, 0.4% hits; inhibition, % at 6.5 µM; AML12 mouse hepatocytes, oleate lipid droplets, BODIPY imaging;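 active = lipid droplet intensity inhibited by at least 50%, with more than 500 cells counted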
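Material: mouse AML12 hepatocyte cell line, fixed after treatment; Timing: compound with oleate, overnight; Technique: high-content imaging of BODIPY-stained droplets and DAPI nuclei; Probe or stimulus: oleate, 100 µM final; Dosing: compound at 6.5 µM only.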
PfM18AAP inh-1: PfM18AAP enzyme inhibition. recombinant PfM18AAP, H-Glu-NHMec fluorogenic cleavage. inhibition, % at 7.35 µM. 290,000 compounds, 1.2% hits. AID 1822;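 active = inhibition above the campaign mean inhibition over all tested compounds plus 3 SD, cut at about 28% in these data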;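 also: 0% = plate median of test compound wells and 100% = 2 mM ZnCl2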
L929 necroptosis: blocks zVAD induced death of L929 cells | viability rescue, % at 10 µM | 220,000 compounds, 0.38% hits | L929 zVAD necroptosis rescue, ATP luminescence, 24 h; with zVAD 60 µM;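 active = activation, scaled between plate controls, above about 75%, limit read from the data; inactive = activation under that limit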;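 also: 0% = zVAD with DMSO and 100% = DMSO alone without zVAD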
RBBP9 inh: blocks human serine hydrolase RBBP9 | O75884 | recombinant RBBP9, FP-Rh probe fluorescence polarization | inhibition, % at 7.94 µM | 220,000 compounds, 0.2% hits | AID 1515;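 active = inhibition above the campaign mean of all tested compounds plus 3 SD, cut at about 14% in these data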;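 also: plate controls were DMSO wells with RBBP9 for no effect and wells lacking RBBP9 protein for full effect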
Target sequence (O75884 whole entry, looked up): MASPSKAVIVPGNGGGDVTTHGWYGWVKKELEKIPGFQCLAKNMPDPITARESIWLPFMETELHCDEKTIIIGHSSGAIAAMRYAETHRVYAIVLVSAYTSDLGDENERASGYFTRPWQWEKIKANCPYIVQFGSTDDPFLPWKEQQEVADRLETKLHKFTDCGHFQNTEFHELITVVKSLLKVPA
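Test system – recombinant human RBBP9 · Input – RBBP9 2.5 µM in dispensing solution, pre-mixing · Medium – Tris buffer pH 8.0, NaCl, Pluronic · Schedule – preincubation 30 min plus labeling 45 min at 25 °C · Measured by – fluorescence polarization · Measure – % inhibition · Controls – DMSO and no-protein wells · Replicates – one well per compound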
PfM18AAP inh-2: PfM18AAP inhibition, confirmation; shares compounds with PfM18AAP inh-1; recombinant PfM18AAP, H-Glu-NHMec fluorogenic cleavage; inhibition, % at 7.35 µM; 2,400 compounds, 28% hits; AID 2170;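 active = mean inhibition over replicate wells above the hit cutoff set for the earlier primary screen, cut at about 29% in these data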;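 also: 0% = median of test compound wells and 100% = 2 mM ZnCl2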
CTSL1 confirm: Cathepsin L (human) inhibition, confirmation | shares compounds with PfM18AAP inh-1 | purified cathepsin L1, Z-Leu-Arg-MCA fluorescence | inhibition, % at 5.96 µM | 2,400 tested, under 10 active | AID 2178;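 active = average inhibition across replicates above the hit cutoff set in the earlier primary screen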;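 also: 0% = median of test compound wells and 100% = Z-Phe-Ala-diazomethylketone 1 µM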
The depositor's hits bear a star; x = no result given. Most compounds without a hit are left out; they make up all but 2% or so of the library.

SMILES	TNF death inh	TbHK1 inh	Hep lipid drop	PfM18AAP inh-1	L929 necroptosis	RBBP9 inh	PfM18AAP inh-2	CTSL1 confirm
O=C1OCC=C1NNC(=O)c1cccnc1	-1	-15	1	55*	1	-7	69*	-7
Oc1ccc(-c2nc3ccc4ccccc4c3c3c2CCC3)cc1O	-9	-3	1	47*	69	-23	32*	-1
COc1cc(CNc2ccc(N3CCCCC3)cc2)ccc1OCC(=O)NC(C)(C)C	x	x	-26	43*	x	x	-33	-1
O=C(CSc1nc2ccccc2c(=O)[nH]1)c1ccc(O)c(O)c1	0	-8	-26	65*	0	-1	68*	2
CCOc1ccc(N(CC(=O)N2CCOCC2)S(=O)(=O)c2ccc(Cl)cc2)cc1	x	x	0	9	x	x	x	x
CC1(C)S[C@@H]2[C@H](NC(=O)C(NC(=O)N3CCNC3=O)c3ccccc3)C(=O)N2[C@H]1C(=O)O (stereo partly specified)	x	x	x	-11	x	x	x	x
O=C(O)c1cc(S(=O)(=O)N2CCOCC2)ccc1N1CCCCC1	0	-9	0	-7	5	-1	x	x
Clc1ccccc1-c1csc(Nc2cccnc2)n1	-2	-7	2	39*	2	-1	-46	1
CCC(=O)N1CCN(c2ccc(NC(=O)COc3ccccc3[N+](=O)[O-])cc2)CC1	-2	-7	-25	0	8	0	x	x
O=C(COc1cccc2cccnc12)NNC(=S)Nc1ccccc1	0	5	-30	35*	1	-6	77*	0
CCN(CC(=O)Nc1ccccc1OC)C(=O)c1ccc(NS(=O)(=O)c2ccc(C(C)=O)cc2)cc1	x	x	-1	-4	x	x	x	x
CC(C)(C)c1cc[n+](-c2[nH]c(=O)sc2/C=N/NC([S-])=Nc2ccccc2)cc1	3	-22	-2	35*	1	-2	5	3
